Test: Toxicity liver stage against HepG2, at 10uM
Format: cell-based
Design: test concentration 10 uM, cell line HepG2-A16-CD81EGFP
Details: human, HepG2-A16-CD81EGFP cells; read-out: INHIBITION
Method in brief: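 Uninfected HepG2-A16-CD81EGFP cells, 3 × 10^3 per well, 1536-well, plated on prespotted compound at 10 μM final, parasite-free screening media added to match infected plates; puromycin 10 μM positive, DMSO 0.5% negative; run in parallel with 48 h PbLuc assay at 37 °C, 5% CO2; viability by CellTiter-Glo luminescence, normalized to controls.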

In order of rising cytotoxicity at 10 µM:
1. Cc1cnc(N2CCC3(CCCN(c4ccc(C)nn4)C3)C2)nc1 (stereo not given)  -20.7%
2. COc1ccc(CN2C[C@@H]3COC[C@@H](CC(=O)N4CCCC4)[C@@H]3C2)cc1  -18.8%
3. Cn1c(=O)[nH]c2cc(C(=O)OCC(F)F)ccc21  -17.3%
4. O=C(NCCCN1CCOCC1)c1cc(-c2ccco2)[nH]n1  -15.4%
5. CC(C)COCC(NC(=O)c1cnccn1)c1ccco1 (stereo not given)  -13.8%
6. CCOc1ccc(C(=O)N2CCCC2c2c(C)nn(C)c2Cl)cn1 (stereo not given)  -12.4%
7. C1CCCN(c2nc(C3CC3)ns2)CC1  -12.3%
8. O=C(N[C@@H]1CCN(Cc2ccc(F)cc2F)C[C@H]1O)c1cccnc1  -10.4%
9. CC(NCc1ccc(F)cc1)c1ccc2[nH]c(=O)[nH]c2c1 (stereo not given)  -9.93%
10. CN(Cc1cccnc1)[C@@H]1CN(Cc2nccn2C)[C@@H]2CCCO[C@H]12  -9.46%
11. Cc1nc(C2CCCN(C(=O)c3cc(-c4ccccc4)[nH]n3)C2)no1 (stereo not given)  -7.99%
12. CCCc1nnc(NC(=O)NC(CCO)c2cccs2)s1 (stereo not given)  -7.38%
13. O=C(c1cc(C2CC2)[nH]n1)N1CCN(Cc2ccccc2)CC1  -5.94%
14. CN(C)S(=O)(=O)CCNc1ncc2c(n1)CCN2c1ccccc1  -5.6%
15. CCN(CC)S(=O)(=O)c1cnccc1N1CCN(C(C)C)CC1  -5.57%
16. CC(C)C(Sc1nnc(NC2CC2)s1)C(=O)NCc1cccnc1 (stereo not given)  -5.49%
17. CC(C)CN1CCC(C(=O)NCCNC(=O)c2ccco2)CC1  -5.18%
18. O=c1[nH]cnc2[nH]c(N3CCNCC3)nc12  -4.31%
19. CCNC(=O)N1CCc2ccc(NC(=O)NCCOCC)cc21  -3.86%
20. COCC(=O)NCc1ccc(-c2ccccc2C(=O)O)cn1  -1.53%
21. O=S(=O)(c1cccs1)N1CC[C@H]2[C@H]1CCN2c1ncccn1  -0.861%
22. CCN1CCC2(CC1)C(=O)Nc1ccc(C(=O)NC)cc12  -0.697%
23. COCc1nnn2c1CN(C(=O)c1ccnnc1)CCC2  -0.461%
24. CC(=O)N1CCN(C(=O)CCNc2snc(Cl)c2C#N)CC1  -0.367%
25. O=C(NC1CCCN(c2ccc(OC(F)F)cc2)C1)c1cnccn1 (stereo not given)  0%
26. Cc1nc[nH]c1CN1CCCn2nc(CN3CCC(F)(F)CC3)cc2C1  0.13%
27. CC[C@@H]1N(Cc2nccs2)CCC[C@]12CCC(=O)N2C  0.287%
28. CSc1ccccc1CN1C[C@H]2C(=O)N(CC3CC3)C[C@@]2(C(=O)O)C1  0.666%
29. O=C(CCc1ccc(Cl)cc1)N1CCC(O)(C(F)(F)F)C1 (stereo not given)  1.16%
30. CN(Cc1cccnc1)[C@@H]1CN(c2ccccn2)[C@@H]2CCCO[C@H]12  2.78%
31. CN(C)C(=O)c1n[nH]c2c1CN(Cc1ccccn1)CC2  3.17%
32. CCOCc1ncn2c1CN(C(=O)Nc1ccccc1)CC2  3.54%
33. CN1CCC(Nc2ccc(Cl)cc2OCC(F)(F)F)C1=O (stereo not given)  5.02%
34. CC(C)C(=O)N1CCCC2(CCCN2CC2CCCC2)C1 (stereo not given)  5.25%
35. Cc1ccc2c(c1)C1(CCNCC1)CC2OCC1CC1 (stereo not given)  6.13%
36. O=C(c1ccoc1)N1CCO[C@]2(CCC[C@@H]2COCc2cccnc2)C1  6.32%
37. Cc1ccoc1C(=O)N1C[C@@H](N2CCN(C)CC2)[C@H]2OCCC[C@H]21  7.1%
38. CCCN(CC)C(=O)c1nc2c(n1C)CCN(Cc1ccccc1)C2  7.28%
39. CCCNC(=O)c1cc2c(s1)CCN2C(=O)c1ccccc1  7.31%
40. Cc1nc(-c2ccccc2)n(CC(=O)NC(C)C2CC2)n1 (stereo not given)  7.44%
41. CCN1CCCC12CCN(C(=O)c1nccn1C)CC2  7.89%
42. CC(C)(C)NC(=O)N1CCCn2nc(C(=O)Nc3ccccc3)cc2C1  8.88%
43. CCNC(=O)[C@@H]1CCCN1C(=O)c1cccc(CCC(C)(C)O)c1  9.91%
44. c1cncc(OCc2noc3c2CN(Cc2cccs2)CC3)c1  9.95%
45. Cc1cnn(CC(C)Nc2cnc3ccccc3n2)c1 (stereo not given)  14.5%
